{"data": "Assay results collected from several papers", "target": "Serine/threonine-protein kinase D1 (PRKD1, Homo sapiens, UniProt Q15139)", "Residues used in one study (Q15139 1-912)": "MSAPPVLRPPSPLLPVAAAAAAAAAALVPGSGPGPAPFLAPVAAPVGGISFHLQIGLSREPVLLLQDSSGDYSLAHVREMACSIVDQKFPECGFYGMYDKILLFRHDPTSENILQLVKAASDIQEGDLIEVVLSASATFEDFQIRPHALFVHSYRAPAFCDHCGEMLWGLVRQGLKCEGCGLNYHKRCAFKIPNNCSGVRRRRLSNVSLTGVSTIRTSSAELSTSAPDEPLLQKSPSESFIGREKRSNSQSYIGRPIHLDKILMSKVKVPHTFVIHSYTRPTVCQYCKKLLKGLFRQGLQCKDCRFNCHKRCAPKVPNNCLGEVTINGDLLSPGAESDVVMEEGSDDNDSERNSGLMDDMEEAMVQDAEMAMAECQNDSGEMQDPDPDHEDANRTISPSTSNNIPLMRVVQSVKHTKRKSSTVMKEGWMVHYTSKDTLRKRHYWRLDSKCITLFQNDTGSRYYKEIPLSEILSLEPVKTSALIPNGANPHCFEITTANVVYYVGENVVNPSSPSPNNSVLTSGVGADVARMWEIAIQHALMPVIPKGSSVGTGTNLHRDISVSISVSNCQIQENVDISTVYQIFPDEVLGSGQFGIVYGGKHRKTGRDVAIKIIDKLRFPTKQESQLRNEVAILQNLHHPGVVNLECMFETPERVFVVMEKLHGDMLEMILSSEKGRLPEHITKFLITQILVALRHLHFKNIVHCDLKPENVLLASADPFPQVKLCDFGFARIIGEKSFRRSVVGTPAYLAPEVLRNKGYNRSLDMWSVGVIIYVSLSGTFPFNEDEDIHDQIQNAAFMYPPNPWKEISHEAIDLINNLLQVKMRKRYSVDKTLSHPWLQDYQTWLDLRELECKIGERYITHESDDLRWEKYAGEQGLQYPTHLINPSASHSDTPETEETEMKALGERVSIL", "note": "Lines come from different studies, so protocols differ."}
{"Compound": "CC(=O)c1c(NS(C)(=O)=O)c2cc(-c3ccc(Cl)cc3)c(-c3ccc(Cl)cc3Cl)nc2n(C)c1=O", "assay": "cell-free assay, competition with immobilised ligand", "setting": "1 µM", "remaining binding [%]": 100}
{"Compound": "CN(C)c1ncc(F)c(-c2cnn3ncccc23)n1", "assay": "binding", "setting": "1 µM", "remaining binding [%]": 100}
{"Compound": "C[C@@H](c1ccc(-n2cnc3c(N)ncnc32)cc1)N1CCc2nn(C)c(Cc3ccccc3)c2C1=O", "assay": "binding, competition with immobilised ligand", "setting": "0.1 µM", "remaining binding [%]": 48}
{"Compound": "CN([C@@H]1CCc2c(CC(=O)O)c3cc(S(C)(=O)=O)ccc3n2C1)S(=O)(=O)c1ccc(F)cc1", "assay": "cell-free assay, competition with immobilised ligand", "setting": "1 µM", "remaining binding [%]": 75}
{"Compound": "CN(CCCC(F)(F)F)c1nccc(-c2cnn3ncccc23)n1", "assay": "binding", "setting": "1 µM", "remaining binding [%]": 95}
{"Compound": "O=C(NCC1CCOCC1)c1n[nH]cc1NC(=O)c1c(F)cccc1F", "assay": "binding, competition with immobilised ligand", "setting": "1 µM", "remaining binding [%]": 100}
{"Compound": "Cc1cnn2ncc(-c3ccnc(N(C)C)n3)c2c1", "assay": "binding", "setting": "1 µM", "remaining binding [%]": 95}
{"Compound": "O=C(c1ccc(Nc2nccc(-c3cc4ccccc4s3)n2)cc1)N1CCC(N2CCCC2)CC1", "assay": "binding, competition with immobilised ligand", "setting": "1 µM", "remaining binding [%]": 64}
{"Compound": "COc1cnc(Nc2cccc(S(N)(=O)=O)c2)nc1N1CCN(c2ccccc2)CC1", "assay": "binding, competition with immobilised ligand", "setting": "1 µM", "remaining binding [%]": 100}
{"Compound": "N[C@@H]1CCN(c2nccc(-c3cnn4ncccc34)n2)C1", "assay": "binding", "setting": "1 µM", "remaining binding [%]": 99}
{"Compound": "O=C(c1ccc(Nc2ncc(Cl)c(-c3ccc(Cl)s3)n2)cc1)N1CCC(N2CCCC2)CC1", "assay": "binding, competition with immobilised ligand", "setting": "1 µM", "remaining binding [%]": 32}
{"Compound": "COCCOc1nc(-c2ccc(Cl)nc2)nc2c1CN(C(=O)c1ncn3ccccc13)CC2", "assay": "cell-free assay, competition with immobilised ligand", "setting": "0.1 µM", "remaining binding [%]": 90}
{"Compound": "FC(F)(F)Oc1cccc(-c2cnc3ccc(-c4ccncc4)nn23)c1", "assay": "cell-free assay, competition with immobilised ligand", "setting": "5 µM", "remaining binding [%]": 100}
{"Compound": "C[C@H](c1ccnc(Nc2nc3ccc(-c4cc(N(C)C)ncn4)cc3[nH]2)c1)N1CCN(C(=O)CC(F)(F)F)CC1", "assay": "cell-free assay, competition with immobilised ligand", "setting": "0.1 µM", "remaining binding [%]": 100}
{"Compound": "CCN1CCN(Cc2ccc(C(=O)Nc3ccc(C)c(Oc4ccc5c(c4)CC(=O)N5)c3)cc2C(F)(F)F)CC1", "assay": "binding, competition with immobilised ligand", "setting": "1 µM", "remaining binding [%]": 96}
{"Compound": "C[C@@H]1CCN(c2nccc(-c3cnn4ncccc34)n2)C1", "assay": "binding", "setting": "1 µM", "remaining binding [%]": 100}
{"Compound": "CCCOc1ccc([C@@H]2[C@@H](C(=O)O)[C@H](c3ccc4c(c3)OCO4)CN2CC(=O)Nc2c(CC)cccc2CC)cc1", "assay": "cell-free assay, competition with immobilised ligand", "setting": "1 µM", "remaining binding [%]": 96}
{"Compound": "COc1cnc(Nc2cccc(S(N)(=O)=O)c2)nc1N1CCN(c2ccccc2)C(=O)C1", "assay": "binding, competition with immobilised ligand", "setting": "1 µM", "remaining binding [%]": 100}
{"Compound": "O=C(c1ccc(Nc2ncc(Cl)c(-c3cc4ccccc4s3)n2)cc1)N1CCC(N2CCCC2)CC1", "assay": "binding, competition with immobilised ligand", "setting": "1 µM", "remaining binding [%]": 28}
{"Compound": "CC1CCCN1c1nccc(-c2cnn3ncccc23)n1 (stereo not drawn)", "assay": "binding", "setting": "1 µM", "remaining binding [%]": 100}
{"Compound": "O=C1NC(c2ccccn2)Sc2ccccc21 (stereo not drawn)", "assay": "cell-free assay, competition with immobilised ligand", "setting": "1 µM", "remaining binding [%]": 100}
